3 compounds from ChEMBL document CHEMBL1146183, “Replacement of the N-terminal tyrosine residue in opioid peptides with 3-(2,6-dimethyl-4-carbamoylphenyl)propanoic acid (Dcp) results in novel opioid antagonists” (J Med Chem, 2006) can be followed below.

Assay [1] addresses Mu-type opioid receptor (Rattus norvegicus, UniProt P33535). Nature of the assay: Displacement of [3H]DAMGO from mu opioid receptor in rat brain membrane. It counts as cell membranes. (In general: In a radioligand displacement assay an active substance lowers the binding of a labelled ligand.)
The target of assay [2] is Delta-type opioid receptor (Rattus norvegicus, UniProt P33533). Nature of the assay: Displacement of [3H]DSLET from delta opioid receptor in rat brain membrane. The assay is classed as cell membranes.
Chain of Delta-type opioid receptor (P33533 whole entry): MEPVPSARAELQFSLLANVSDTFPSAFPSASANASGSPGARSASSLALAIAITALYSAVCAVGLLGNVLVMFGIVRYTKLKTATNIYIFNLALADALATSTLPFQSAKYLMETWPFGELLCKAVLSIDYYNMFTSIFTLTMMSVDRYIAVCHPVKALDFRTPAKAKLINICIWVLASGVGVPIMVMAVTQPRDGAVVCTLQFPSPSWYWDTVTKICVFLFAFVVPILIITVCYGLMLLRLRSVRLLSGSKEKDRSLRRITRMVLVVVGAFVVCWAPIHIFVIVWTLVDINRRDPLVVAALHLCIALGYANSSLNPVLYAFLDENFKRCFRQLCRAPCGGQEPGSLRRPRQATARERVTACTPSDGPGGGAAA
Assay [3] addresses Kappa-type opioid receptor (Cavia porcellus, UniProt P41144). Nature of the assay: Displacement of [3H]U-69593 from kappa opioid receptor in guinea pig brain membrane. The assay is classed as cell membranes.
A short description of assay [4]: Selectivity for rat mu opioid receptor over guinea pig kappa opioid receptor.
Assay [5] concerns the target Opioid receptors; mu & delta (Rattus norvegicus) (UniProt P33533+P33535). The experiment in a line: Selectivity for mu opioid receptor over delta receptor. It counts as protein assay.
The target of assay [6] is Mu-type opioid receptor (Cavia porcellus) (UniProt P97266). The experiment in a line: Activity at mu opioid receptor assessed as antagonizing effect against TAPP by GPI assay. It counts as functional. The essentials:
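Antagonism of the µ agonist TAPP measured in guinea pig ileum (GPI) preparation; Ke determined, reported as mean of three to six determinations.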

In assay [7] the target is Kappa-type opioid receptor (Cavia porcellus) (UniProt P41144). Nature of the assay: Activity at kappa opioid receptor assessed as antagonizing effect against U50,488 by GPI assay. The assay is classed as functional. The essentials:
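Antagonism of the κ agonist U50,488 measured in guinea pig ileum (GPI) preparation; Ke determined, reported as mean of three to six determinations.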

The target in assay [8] is Delta-type opioid receptor (Mus musculus) (UniProt P32300). The experiment in a line: Activity at delta opioid receptor assessed as antagonizing effect against DPDPE by MVD assay. It counts as functional. The essentials: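 Antagonism at δ receptors measured in mouse vas deferens (MVD) preparation; Ke determined, reported as mean of three to six determinations.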
Chain of Delta-type opioid receptor (Mus musculus) (P32300 whole entry): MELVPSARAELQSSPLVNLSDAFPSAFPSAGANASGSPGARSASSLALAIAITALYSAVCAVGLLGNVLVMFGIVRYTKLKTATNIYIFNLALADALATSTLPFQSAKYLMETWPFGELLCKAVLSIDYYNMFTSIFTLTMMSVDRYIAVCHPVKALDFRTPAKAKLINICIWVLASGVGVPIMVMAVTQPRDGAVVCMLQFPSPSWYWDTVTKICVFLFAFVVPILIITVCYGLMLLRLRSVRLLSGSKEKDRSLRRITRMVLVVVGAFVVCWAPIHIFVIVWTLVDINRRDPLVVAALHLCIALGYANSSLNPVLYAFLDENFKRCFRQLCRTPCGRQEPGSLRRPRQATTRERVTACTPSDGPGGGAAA
The target of assay [9] is Opioid receptor (mu and kappa) (Cavia porcellus) (UniProt P41144+P97266). Nature of the assay: Ratio of Ke for mu opioid receptor to Ke for kappa opioid receptor. It counts as protein assay.
Chain of Opioid receptor (mu and kappa) (Cavia porcellus) (P41144 whole entry, looked up): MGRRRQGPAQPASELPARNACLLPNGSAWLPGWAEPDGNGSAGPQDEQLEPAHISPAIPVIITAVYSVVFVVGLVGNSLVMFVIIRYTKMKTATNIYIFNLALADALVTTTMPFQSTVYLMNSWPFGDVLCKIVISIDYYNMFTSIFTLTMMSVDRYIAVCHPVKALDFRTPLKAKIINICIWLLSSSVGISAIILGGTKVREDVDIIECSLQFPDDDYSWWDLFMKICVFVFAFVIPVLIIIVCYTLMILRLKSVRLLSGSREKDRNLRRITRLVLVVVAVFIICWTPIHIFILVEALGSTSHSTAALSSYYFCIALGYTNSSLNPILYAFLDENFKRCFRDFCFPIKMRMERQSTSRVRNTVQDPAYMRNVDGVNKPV
Chain of Opioid receptor (mu and kappa) (Cavia porcellus) (P97266 whole entry, looked up): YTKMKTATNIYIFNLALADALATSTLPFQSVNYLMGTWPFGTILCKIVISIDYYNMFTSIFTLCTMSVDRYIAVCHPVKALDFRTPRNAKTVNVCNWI
Assay [10] is described as follows: Ratio of Ke for guinea pig mu opioid receptor to Ke for mouse delta opioid receptor.

The Ki is the equilibrium dissociation constant of an inhibitor or competing ligand from its target. High values mean lower affinity, low ones higher affinity.

Chain of Mu-type opioid receptor (P33535 whole entry): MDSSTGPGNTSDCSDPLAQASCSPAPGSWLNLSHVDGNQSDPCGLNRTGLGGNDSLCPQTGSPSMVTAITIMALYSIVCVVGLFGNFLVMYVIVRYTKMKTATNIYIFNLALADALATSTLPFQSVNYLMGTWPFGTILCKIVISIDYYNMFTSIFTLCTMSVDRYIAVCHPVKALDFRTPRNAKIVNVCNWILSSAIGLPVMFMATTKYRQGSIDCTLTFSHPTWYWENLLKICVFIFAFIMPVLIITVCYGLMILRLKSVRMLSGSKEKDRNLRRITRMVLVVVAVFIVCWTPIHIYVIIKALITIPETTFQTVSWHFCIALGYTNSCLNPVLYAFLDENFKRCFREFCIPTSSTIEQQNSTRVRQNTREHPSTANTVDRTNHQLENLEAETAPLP
Chain of Kappa-type opioid receptor (P41144 whole entry): as the sequence (P41144 whole entry, looked up) above
Chain of Opioid receptors; mu & delta (Rattus norvegicus) (P33533 whole entry, looked up): as the sequence (P33533 whole entry) above
Chain of Opioid receptors; mu & delta (Rattus norvegicus) (P33535 whole entry, looked up): as the sequence (P33535 whole entry) above
Chain of Kappa-type opioid receptor (Cavia porcellus) (P41144 whole entry): as the sequence (P41144 whole entry, looked up) above
Chain of Mu-type opioid receptor (Cavia porcellus) (P97266 whole entry): as the sequence (P97266 whole entry, looked up) above

On to `Cc1cc(O)cc(C)c1CCC(=O)NC1CSSCC(C(N)=O)NC(=O)[C@H](Cc2ccc([N+](=O)[O-])cc2)NC(=O)CNC1=O` (stereo in doubt), for which the inhibition constant (Ki) in [1] was 4.79 nM; in assay [2], 11.6 nM; in assay [3], 299 nM. Further, the Ratio Ki amounted to 62 in assay [4] and 2 in assay [5]. Moreover, the Ke came to 3.68 nM in assay [6], 22.6 nM in assay [7] and 63.3 nM in assay [8]. The Ratio Ke in [9] is 6; in assay [10], 17.

As for `CC[C@H](C)[C@H](NC(=O)[C@H](CCCNC(=N)N)NC(=O)[C@H](CCCNC(=N)N)NC(=O)[C@H](CC(C)C)NC(=O)[C@H](Cc1ccccc1)NC(=O)CNC(=O)CNC(=O)CCc1c(C)cc(C(N)=O)cc1C)C(=O)N[C@@H](CCCNC(=N)N)C(=O)N1CCC[C@H]1C(=O)N[C@@H](CCCCN)C(N)=O`, the Ki worked out at 44.9 nM in assay [1], 129 nM in assay [2] and 32 nM in [3].

For the compound `Cc1cc(C(N)=O)cc(C)c1CCC(=O)NC1CSSCC(C(N)=O)NC(=O)[C@H](Cc2ccc([N+](=O)[O-])cc2)NC(=O)CNC1=O` (stereo in doubt), the inhibitory constant (Ki) was 2.84 nM in assay [1], 25.8 nM in [2] and 980 nM in [3]. The Ratio Ki in [4] came to 345; in assay [5], 9. Moreover, the Ke is 3.92 nM in assay [6], 74.1 nM in assay [7] and 176 nM in assay [8]. For the same compound, the figures for the Ratio Ke in [9] and in assay [10] were 19 and 45, respectively.
